Source: ChEMBL document CHEMBL1121663, “(Acylaryloxy)acetic acid diuretics. 3. 2,3-Dihydro-5-acyl-2-benzofurancarboxylic acids, a new class of uricosuric diuretics” (1981)

Key:
Pan troglodytes = assay: Compound was tested for natriuretic activity in chimpanzee at 5 mg/kg dose activity is measured as microequivalent of Na+/minute; muequiv of Na+/min; assay type: functional
Method in brief: (§1)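 Inulin iv gave GFR; urate and inulin clearances and Na+, K+, Cl- excretion were measured by AutoAnalyzer. Controls were three 20-min periods; compound was given orally in aqueous solution via nasal catheter. Response was the mean of eight 15-20 min periods, reported as treatment minus control from single experiments.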

Canis familiaris [1] = assay: Compound was tested for diuretic activity in dogs at 5 mg/kg dose after oral administration measured as microequivalent of Cl-/minute; assay type: functional, Canis lupus familiaris, Urine
Method in brief: (§2)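 Oral dog test: water loading (250 mL po, then 500 mL 1 h later). One hour later bladders were emptied by catheter and compound or placebo given in gelatin capsules. Dogs were kept in metabolism cages. Voided urine plus catheterized bladder urine was pooled at 5 h, and Na+, K+ and Cl- were measured by standard methods. Geometric means are reported.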

Canis familiaris [2] = assay: Compound was tested for diuretic activity in dogs at 5 mg/kg dose after oral administration measured as microequivalent of K+/minute; assay type: functional, Canis lupus familiaris, Urine; method in brief: as §2
Canis familiaris [3] = assay: Compound was tested for diuretic activity in dogs at 5 mg/kg dose after oral administration measured as microequivalent of Na+/minute; assay type: functional, Canis lupus familiaris, Urine; method in brief: as §2
Canis familiaris [4] = assay: Compound was tested for diuretic activity in dogs at 5 mg/kg dose after intravenous administration measured as microequivalent of Cl-/minute; 9/132 (Control/Drug treated); assay type: functional, Canis lupus familiaris, Urine
Method in brief: (§3)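 Intravenous dog clearance study. A priming iv injection of 1.5 mL/kg isoosmotic pH 7.4 phosphate buffer (20 mg PO4/kg) was given first. This was followed by infusion of 3 mL/min pH 7.4 buffer containing 4% mannitol (6.9 mg PO4/min) throughout the experiment. Urinary Na+, K+ and Cl- were measured by standard methods. Each value is the mean of the two highest consecutive 15-min collections.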

Canis familiaris [5] = assay: Compound was tested for diuretic activity in dogs at 5 mg/kg dose after intravenous administration measured as microequivalent of Na+/minute; 22/144 (Control/Drug treated); assay type: functional, Canis lupus familiaris, Urine
Rattus norvegicus [6] = assay: Natriuretic activity in rats at 27 mg/kg of dosage; mequiv of Na; assay type: functional
Method in brief: (§4)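 Rats housed three per metabolism cage received placebo vehicle or compound as a suspension in a final volume of 5.0 mL orally, with placebo groups run concurrently. Urine was collected over 0–5 h and analysed for Na+, K+ and Cl− by standard methods. Values are mequiv per cage, given as geometric means of three cages per dose level.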

Rattus norvegicus [7] = assay: Natriuretic activity in rats at 3 mg/kg of dosage; mequiv of Na; assay type: functional; method in brief: as §4
Rattus norvegicus [8] = assay: Natriuretic activity in rats at 81 mg/kg of dosage; mequiv of Na; assay type: functional; method in brief: as §4
Rattus norvegicus [9] = assay: Natriuretic activity in rats at 9 mg/kg of dosage; mequiv of Na; assay type: functional; method in brief: as §4
[10] = Compound was tested for natriuretic activity in chimpanzee at 5 mg/kg dose activity is measured as ratio of clearance of urate / […]; Curate/Cinulin; assay type: functional; method in brief: as §1
Canis familiaris [11] = assay: Diuretic activity in dogs following 5 mg/kg oral administration.
Canis familiaris [12] = assay: Compound was tested for diuretic activity in dogs at 5 mg/kg dose after intravenous administration measured as microequivalent of K+/minute; 4/19 (Control/Drug treated); assay type: functional, Canis lupus familiaris, Urine; method in brief: as §3
Canis familiaris [13] = assay: Compound was tested for diuretic activity in dogs at 5 mg/kg dose after intravenous administration, activity is expressed as urine volume; 1/6; assay type: functional, Canis lupus familiaris
Canis familiaris [14] = assay: Compound was tested for diuretic activity in dogs at 5 mg/kg dose after intravenous administration measured as microequivalent of Na+/minute; 4/193 (Control/Drug treated); assay type: functional, Canis lupus familiaris, Urine
Canis familiaris [15] = assay: Compound was tested for diuretic activity in dogs at 5 mg/kg dose after intravenous administration measured as microequivalent of Cl-/minute; 7/1385 (Control/Drug treated); assay type: functional, Canis lupus familiaris, Urine; method in brief: as §3
Canis familiaris [16] = assay: Compound was tested for diuretic activity in dogs at 5 mg/kg dose after intravenous administration measured as microequivalent of Na+/minute; 11/118 (Control/Drug treated); assay type: functional, Canis lupus familiaris, Urine
Canis familiaris [17] = assay: Compound was tested for diuretic activity in dogs at 5 mg/kg dose after intravenous administration measured as microequivalent of Cl-/minute; 43/54 (Control/Drug treated); assay type: functional, Canis lupus familiaris, Urine; method in brief: as §3
Canis familiaris [18] = assay: Compound was tested for diuretic activity in dogs at 5 mg/kg dose after intravenous administration measured as microequivalent of K+/minute; 6/35 (Control/Drug treated); assay type: functional, Canis lupus familiaris, Urine; method in brief: as §3
Canis familiaris [19] = assay: Compound was tested for diuretic activity in dogs at 5 mg/kg dose after intravenous administration measured as microequivalent of Cl-/minute (Control/Drug treated); assay type: functional, Canis lupus familiaris, Urine; conditions: in the assay text read “oral” for “intravenous”
Canis familiaris [20] = assay: Compound was tested for diuretic activity in dogs at 5 mg/kg dose after intravenous administration measured as microequivalent of K+/minute (Control/Drug treated); assay type: functional, Canis lupus familiaris, Urine; conditions: in the assay text read “oral” for “intravenous”
Canis familiaris [21] = assay: Compound was tested for diuretic activity in dogs at 5 mg/kg dose after oral administration measured as microequivalent of Na+/minute
Canis familiaris [22] = assay: Compound was tested for diuretic activity in dogs at 5 mg/kg dose after intravenous administration, activity is expressed as urine volume

Structure (SMILES) | Oral activity (Pan troglodytes) | Oral activity (Canis familiaris [1]) | Oral activity (Canis familiaris [2]) | Oral activity (Canis familiaris [3]) | Oral activity (Rattus norvegicus [6]) | Oral activity (Rattus norvegicus [7]) | Oral activity (Rattus norvegicus [8]) | Oral activity (Rattus norvegicus [9]) | Ratio [10] | Urine volume (Canis familiaris [11]) [mL] | further results
O=C(O)COc1ccc(C(=O)c2cccs2)c(Cl)c1Cl | 318 | 5.4 | 1.8 | 3.3 | 43 | 7 | 56 | 15 | 0.437 | 395 | Cl- excretion (Canis familiaris [4]): 132 µequiv/min; Na+ excretion (Canis familiaris [5]): 144 µequiv/min
O=C(c1ccccc1)c1cc2c(c(Cl)c1Cl)OC(C(=O)O)C2 (stereo not given) | – | – | – | – | 117 | 59 | 119 | 85 | – | – | K+ excretion (Canis familiaris [12]): 19 µequiv/min
O=C(c1ccc2c(c1)CC(C(=O)O)O2)c1cccs1 (stereo not given) | – | – | – | – | 7 | 6 | 22 | 4 | – | – | Urine volume (Canis familiaris [13]): 1 mL/min; Na+ excretion (Canis familiaris [14]): 193 µequiv/min
O=C(c1cccs1)c1cc2c(c(Cl)c1Cl)O[C@H](C(=O)O)C2 | 1451 | 53.7 | 8.3 | 46 | 283 | 177 | 339 | 251 | 0.132 | 501 | Cl- excretion (Canis familiaris [15]): 1380 µequiv/min
O=C(c1cccs1)c1cc2c(c(Cl)c1Cl)O[C@@H](C(=O)O)C2 | 95 | 4.3 | 2.5 | 4.8 | 41 | 48 | 29 | 38 | 0.454 | 233 | Na+ excretion (Canis familiaris [16]): 118 µequiv/min; Cl- excretion (Canis familiaris [17]): 54 µequiv/min; K+ excretion (Canis familiaris [18]): 35 µequiv/min
O=C(c1ccco1)c1cc2c(c(Cl)c1Cl)OC(C(=O)O)C2 (stereo not given) | – | – | – | – | 218 | 69 | 322 | 150 | – | – | –
N#CC1Cc2cc(C(=O)c3cccs3)c(Cl)c(Cl)c2O1 (stereo not given) | – | – | – | – | 10 | 6 | 8 | 9 | – | 190 | Oral activity (Canis familiaris [19]): 2.2; Oral activity (Canis familiaris [20]): 1.1; Oral activity (Canis familiaris [21]): 1
O=C(c1cccs1)c1cc2c(c(Cl)c1Cl)OC(CO)C2 (stereo not given) | – | – | – | – | 68 | 16 | 72 | 45 | – | – | –
NS(=O)(=O)c1cc(C(=O)O)c(NCc2ccco2)cc1Cl [FUROSEMIDE] | 1035 | – | – | – | 125 | 6 | 234 | 7 | -0.02 | – | Urine volume (Canis familiaris [22]): 700 mL
